Results taken from ChEMBL document CHEMBL4689842, “EUbOPEN Chemogenomics Library wave 1” (2021).

Experiments:
Assay type in all cases: toxicity, cell-based
Fibroblast = experiment: Incucyte cell viability with human fibroblast; conditions: 10 µM, compound concentration 10 uM; note: filed as whole numbers so only -1 and 0 and 1 occur
HEK-293T [1] = experiment: Incucyte cell viability with HEK293T; conditions: human, 10 µM, compound concentration 10 uM; note: filed as whole numbers so only -1 and 0 and 1 occur
HEK-293T [2] = experiment: Multiplex assay against HEK293T; conditions: human;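 for Population Tubulin-Different-Phenotype (%): share of the cells with healthy nuclei that show this phenotype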
Procedure, shortened: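 Hoechst33342, BioTracker Green Microtubule Cytoskeleton Dye, MitoTracker Red and Annexin V Alexa Fluor 680 were added to live cells at seeding, and imaging on a CQ1 microscope at 37°C and 5% CO2 followed compound addition. Gating by CellPathfinder machine learning separated cells into Hoechst high-intensity objects or normal cells, then normal cells into healthy, pyknosed or fragmented nuclei, then pyknosed cells into mitotic or apoptotic. Per cents of healthy-nucleus cells are reported for the tubulin, mitochondrial-mass and membrane-permeability phenotypes.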

[3] = 0 h, replicate number 1, timepoint 0 hours
[4] = 6 h, replicate number 1, timepoint 6 hours
[5] = 12 h, replicate number 1, timepoint 12 hours
[6] = 18 h, replicate number 1, timepoint 18 hours
[7] = 24 h, replicate number 1, timepoint 24 hours
[8] = 12 h, 1 µM, compound concentration 1 uM, replicate 1
[9] = 12 h, 1 µM, compound concentration 1 uM, replicate 2
[10] = 12 h, 10 µM, compound concentration 10 uM, replicate 1
[11] = 12 h, 10 µM, compound concentration 10 uM, replicate 2
[12] = 24 h, 1 µM, compound concentration 1 uM, replicate 1
[13] = 24 h, 1 µM, compound concentration 1 uM, replicate 2
[14] = 24 h, 10 µM, compound concentration 10 uM, replicate 1
[15] = 24 h, 10 µM, compound concentration 10 uM, replicate 2

CCOc1cc2ncc(C#N)c(Nc3ccc(OCc4cccc(F)c4)c(Cl)c3)c2cc1NC(=O)/C=C/CN(C)C [HKI-357]
Growth Rate (Fibroblast; [3]): 0
Growth Rate (Fibroblast; [4]): 0
Growth Rate (Fibroblast; [5]): 0
Growth Rate (Fibroblast; [6]): 0
Growth Rate (Fibroblast; [7]): 0
Growth Rate (HEK-293T [1]; [3]): 0
Growth Rate (HEK-293T [1]; [4]): 0
Growth Rate (HEK-293T [1]; [5]): 0
Growth Rate (HEK-293T [1]; [6]): 0
Growth Rate (HEK-293T [1]; [7]): 0
Population Apoptotic (%) (HEK-293T [2]; [8]): 18%
Population Fragmented Nuclei (%) (HEK-293T [2]; [8]): 19%
Population Healthy Nuclei (%) (HEK-293T [2]; [8]): 59%
Population Hoechst High Intensity Objects (%) (HEK-293T [2]; [8]): 13%
Population Membrane Permeable-Phenotype (%) (HEK-293T [2]; [8]): 4%
Population Mitochondria Different-Phenotype (%) (HEK-293T [2]; [8]): 8%
Population Mitotic Cells (%) (HEK-293T [2]; [8]): 81%
Population Normal (%) (HEK-293T [2]; [8]): 86%
Population Pyknosed Nuclei (%) (HEK-293T [2]; [8]): 21%
Population Tubulin-Different-Phenotype (%) (HEK-293T [2]; [8]): 4%
Total Cell Count (HEK-293T [2]; [8]): 555
Population Apoptotic (%) (HEK-293T [2]; [9]): 10%
Population Fragmented Nuclei (%) (HEK-293T [2]; [9]): 7%
Population Healthy Nuclei (%) (HEK-293T [2]; [9]): 87%
Population Hoechst High Intensity Objects (%) (HEK-293T [2]; [9]): 1%
Population Membrane Permeable-Phenotype (%) (HEK-293T [2]; [9]): 1%
Population Mitochondria Different-Phenotype (%) (HEK-293T [2]; [9]): 10%
Population Mitotic Cells (%) (HEK-293T [2]; [9]): 89%
Population Normal (%) (HEK-293T [2]; [9]): 98%
Population Pyknosed Nuclei (%) (HEK-293T [2]; [9]): 5%
Population Tubulin-Different-Phenotype (%) (HEK-293T [2]; [9]): 7%
Total Cell Count (HEK-293T [2]; [9]): 1619
Population Apoptotic (%) (HEK-293T [2]; [10]): 31%
Population Fragmented Nuclei (%) (HEK-293T [2]; [10]): 13%
Population Healthy Nuclei (%) (HEK-293T [2]; [10]): 50%
Population Hoechst High Intensity Objects (%) (HEK-293T [2]; [10]): 10%
Population Membrane Permeable-Phenotype (%) (HEK-293T [2]; [10]): 19%
Population Mitochondria Different-Phenotype (%) (HEK-293T [2]; [10]): 16%
Population Mitotic Cells (%) (HEK-293T [2]; [10]): 68%
Population Normal (%) (HEK-293T [2]; [10]): 89%
Population Pyknosed Nuclei (%) (HEK-293T [2]; [10]): 35%
Population Tubulin-Different-Phenotype (%) (HEK-293T [2]; [10]): 61%
Total Cell Count (HEK-293T [2]; [10]): 591
Population Apoptotic (%) (HEK-293T [2]; [11]): 14%
Population Fragmented Nuclei (%) (HEK-293T [2]; [11]): 3%
Population Healthy Nuclei (%) (HEK-293T [2]; [11]): 83%
Population Hoechst High Intensity Objects (%) (HEK-293T [2]; [11]): 2%
Population Membrane Permeable-Phenotype (%) (HEK-293T [2]; [11]): 11%
Population Mitochondria Different-Phenotype (%) (HEK-293T [2]; [11]): 23%
Population Mitotic Cells (%) (HEK-293T [2]; [11]): 85%
Population Normal (%) (HEK-293T [2]; [11]): 97%
Population Pyknosed Nuclei (%) (HEK-293T [2]; [11]): 12%
Population Tubulin-Different-Phenotype (%) (HEK-293T [2]; [11]): 78%
Total Cell Count (HEK-293T [2]; [11]): 1328
Population Apoptotic (%) (HEK-293T [2]; [12]): 31%
Population Fragmented Nuclei (%) (HEK-293T [2]; [12]): 14%
Population Healthy Nuclei (%) (HEK-293T [2]; [12]): 74%
Population Hoechst High Intensity Objects (%) (HEK-293T [2]; [12]): 8%
Population Membrane Permeable-Phenotype (%) (HEK-293T [2]; [12]): 7%
Population Mitochondria Different-Phenotype (%) (HEK-293T [2]; [12]): 5%
Population Mitotic Cells (%) (HEK-293T [2]; [12]): 68%
Population Normal (%) (HEK-293T [2]; [12]): 91%
Population Pyknosed Nuclei (%) (HEK-293T [2]; [12]): 11%
Population Tubulin-Different-Phenotype (%) (HEK-293T [2]; [12]): 9%
Total Cell Count (HEK-293T [2]; [12]): 612
Population Apoptotic (%) (HEK-293T [2]; [13]): 4%
Population Fragmented Nuclei (%) (HEK-293T [2]; [13]): 26%
Population Healthy Nuclei (%) (HEK-293T [2]; [13]): 71%
Population Hoechst High Intensity Objects (%) (HEK-293T [2]; [13]): 2%
Population Membrane Permeable-Phenotype (%) (HEK-293T [2]; [13]): 4%
Population Mitochondria Different-Phenotype (%) (HEK-293T [2]; [13]): 2%
Population Mitotic Cells (%) (HEK-293T [2]; [13]): 96%
Population Normal (%) (HEK-293T [2]; [13]): 97%
Population Pyknosed Nuclei (%) (HEK-293T [2]; [13]): 1%
Population Tubulin-Different-Phenotype (%) (HEK-293T [2]; [13]): 8%
Total Cell Count (HEK-293T [2]; [13]): 2811
Population Apoptotic (%) (HEK-293T [2]; [14]): 28%
Population Fragmented Nuclei (%) (HEK-293T [2]; [14]): 12%
Population Healthy Nuclei (%) (HEK-293T [2]; [14]): 59%
Population Hoechst High Intensity Objects (%) (HEK-293T [2]; [14]): 8%
Population Membrane Permeable-Phenotype (%) (HEK-293T [2]; [14]): 10%
Population Mitochondria Different-Phenotype (%) (HEK-293T [2]; [14]): 17%
Population Mitotic Cells (%) (HEK-293T [2]; [14]): 71%
Population Normal (%) (HEK-293T [2]; [14]): 91%
Population Pyknosed Nuclei (%) (HEK-293T [2]; [14]): 28%
Population Tubulin-Different-Phenotype (%) (HEK-293T [2]; [14]): 72%
Total Cell Count (HEK-293T [2]; [14]): 592
Population Apoptotic (%) (HEK-293T [2]; [15]): 11%
Population Fragmented Nuclei (%) (HEK-293T [2]; [15]): 11%
Population Healthy Nuclei (%) (HEK-293T [2]; [15]): 81%
Population Hoechst High Intensity Objects (%) (HEK-293T [2]; [15]): 3%
Population Membrane Permeable-Phenotype (%) (HEK-293T [2]; [15]): 12%
Population Mitochondria Different-Phenotype (%) (HEK-293T [2]; [15]): 9%
Population Mitotic Cells (%) (HEK-293T [2]; [15]): 88%
Population Normal (%) (HEK-293T [2]; [15]): 96%
Population Pyknosed Nuclei (%) (HEK-293T [2]; [15]): 6%
Population Tubulin-Different-Phenotype (%) (HEK-293T [2]; [15]): 70%
Total Cell Count (HEK-293T [2]; [15]): 1894
